The record followed here is ChEMBL document CHEMBL4382258, “Design and Optimization of Sulfone Pyrrolidine Sulfonamide Antagonists of Transient Receptor Potential Vanilloid-4 with in Vivo Activity in a Pulmonary Edema Model” (J Med Chem, 2018).

pIC50: −log10 of the molar value. Some results are limits rather than exact numbers.

One data set deals with Cytochrome P450 3A4 (Homo sapiens, UniProt P08684). As to the kind of experiment: Time dependent inhibition of CYP3A4 (unknown origin) up to 100 uM preincubated up to 15 mins followed by 7-benzyloxy-trifluoromethylcoumarin substrate and NADPH addition by fluorescence assay. It counts as ADME.
Cytochrome P450 3A4, sequence (P08684 whole entry): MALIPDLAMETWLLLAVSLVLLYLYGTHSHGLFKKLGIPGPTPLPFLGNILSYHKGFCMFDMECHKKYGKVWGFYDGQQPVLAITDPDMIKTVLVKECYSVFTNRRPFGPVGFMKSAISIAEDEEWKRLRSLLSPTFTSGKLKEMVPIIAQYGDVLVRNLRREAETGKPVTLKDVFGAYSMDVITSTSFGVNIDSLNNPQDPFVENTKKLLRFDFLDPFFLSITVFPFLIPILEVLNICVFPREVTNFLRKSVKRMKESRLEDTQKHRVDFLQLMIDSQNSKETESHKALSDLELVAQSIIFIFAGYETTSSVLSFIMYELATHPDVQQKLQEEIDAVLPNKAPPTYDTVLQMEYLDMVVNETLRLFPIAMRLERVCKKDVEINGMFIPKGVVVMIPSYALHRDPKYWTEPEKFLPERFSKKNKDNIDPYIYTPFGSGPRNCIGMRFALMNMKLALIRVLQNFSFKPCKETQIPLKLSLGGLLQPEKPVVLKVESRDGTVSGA
The nature of data set [1]: Oral bioavailability in Sprague-Dawley rat at 2 mg/kg by LC/MS/MS analysis. It counts as ADME, organism-based. As to conditions: in vivo; call rule not given here.
Data set [2] in a line: Permeability of the compound by PAMPA. As to conditions: read-out: permeability. It counts as ADME. In general terms: The PAMPA barrier holds no transporters, so it reflects passive diffusion.
Data set [3] addresses Transient receptor potential cation channel subfamily M member 2 (Homo sapiens, UniProt O94759). The data set is described as follows: Antagonist activity at TRPM2 (unknown origin).
The target in another data set is T1, TRPC3/TRPC6 (Homo sapiens, UniProt Q13507+Q9Y210).
T1 sequence (Q9Y210 whole entry): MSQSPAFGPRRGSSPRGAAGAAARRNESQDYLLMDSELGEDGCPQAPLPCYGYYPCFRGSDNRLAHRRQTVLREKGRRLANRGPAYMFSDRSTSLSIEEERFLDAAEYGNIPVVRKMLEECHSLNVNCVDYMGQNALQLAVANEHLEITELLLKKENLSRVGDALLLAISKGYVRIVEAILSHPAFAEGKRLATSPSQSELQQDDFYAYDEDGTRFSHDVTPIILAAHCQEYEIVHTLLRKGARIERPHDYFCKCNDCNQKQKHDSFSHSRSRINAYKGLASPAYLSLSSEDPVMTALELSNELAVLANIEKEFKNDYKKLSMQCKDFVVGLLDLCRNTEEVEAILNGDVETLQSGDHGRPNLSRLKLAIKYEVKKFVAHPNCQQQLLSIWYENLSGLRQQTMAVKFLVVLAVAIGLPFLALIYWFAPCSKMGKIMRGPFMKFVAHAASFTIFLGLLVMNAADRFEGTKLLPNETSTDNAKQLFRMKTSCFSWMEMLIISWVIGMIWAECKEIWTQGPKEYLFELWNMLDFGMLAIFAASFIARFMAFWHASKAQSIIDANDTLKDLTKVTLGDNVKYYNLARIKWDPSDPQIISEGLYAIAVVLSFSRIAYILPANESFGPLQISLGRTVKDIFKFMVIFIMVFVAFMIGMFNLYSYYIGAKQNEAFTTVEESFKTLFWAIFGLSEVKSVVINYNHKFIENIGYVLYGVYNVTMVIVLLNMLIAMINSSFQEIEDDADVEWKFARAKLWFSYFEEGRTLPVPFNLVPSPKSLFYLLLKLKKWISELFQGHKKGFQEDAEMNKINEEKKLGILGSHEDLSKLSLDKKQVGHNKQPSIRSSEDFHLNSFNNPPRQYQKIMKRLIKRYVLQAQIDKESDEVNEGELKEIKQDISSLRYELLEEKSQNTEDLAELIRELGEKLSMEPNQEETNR
T1 sequence (Q13507 whole entry): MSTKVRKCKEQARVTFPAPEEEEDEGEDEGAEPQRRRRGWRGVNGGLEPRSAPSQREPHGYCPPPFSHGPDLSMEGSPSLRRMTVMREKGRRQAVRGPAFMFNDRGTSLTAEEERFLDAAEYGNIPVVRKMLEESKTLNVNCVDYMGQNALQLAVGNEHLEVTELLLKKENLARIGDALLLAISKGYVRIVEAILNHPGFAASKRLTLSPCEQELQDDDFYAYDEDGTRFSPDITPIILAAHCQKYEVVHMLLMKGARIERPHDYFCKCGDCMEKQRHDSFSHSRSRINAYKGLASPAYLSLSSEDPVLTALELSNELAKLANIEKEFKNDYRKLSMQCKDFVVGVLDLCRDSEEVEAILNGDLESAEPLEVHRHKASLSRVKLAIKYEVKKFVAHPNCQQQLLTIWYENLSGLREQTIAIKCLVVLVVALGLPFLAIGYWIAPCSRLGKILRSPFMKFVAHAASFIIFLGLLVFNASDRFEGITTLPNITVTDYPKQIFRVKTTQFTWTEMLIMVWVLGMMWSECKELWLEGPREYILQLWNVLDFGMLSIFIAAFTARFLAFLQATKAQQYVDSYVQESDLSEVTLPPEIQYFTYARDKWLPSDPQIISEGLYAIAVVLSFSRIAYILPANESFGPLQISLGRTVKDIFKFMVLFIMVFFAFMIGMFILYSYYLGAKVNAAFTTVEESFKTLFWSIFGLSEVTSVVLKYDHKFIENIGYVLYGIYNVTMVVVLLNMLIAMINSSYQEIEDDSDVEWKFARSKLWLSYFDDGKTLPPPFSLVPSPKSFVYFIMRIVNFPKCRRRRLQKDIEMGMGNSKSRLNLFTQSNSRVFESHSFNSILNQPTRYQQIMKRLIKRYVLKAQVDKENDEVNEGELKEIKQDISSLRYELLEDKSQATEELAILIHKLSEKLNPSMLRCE
As to the kind of experiment: Antagonist activity at TRPC3/TRPC6 (unknown origin). It counts as protein-complex assay.

Data set [4] deals with Transient receptor potential cation channel subfamily V member 4 (Rattus norvegicus, UniProt Q9ERZ8). As to the kind of experiment: Antagonist activity at rat TRPV4 expressed in BHK/AC9 cells assessed as inhibition of GSK634775-induced […] pre-incubated for 10 mins followed by agonist addition by Fluo-4-AM dye-based FLIPR assay. Type of data set: cell-based.
Transient receptor potential cation channel subfamily V member 4, sequence (Q9ERZ8 whole entry): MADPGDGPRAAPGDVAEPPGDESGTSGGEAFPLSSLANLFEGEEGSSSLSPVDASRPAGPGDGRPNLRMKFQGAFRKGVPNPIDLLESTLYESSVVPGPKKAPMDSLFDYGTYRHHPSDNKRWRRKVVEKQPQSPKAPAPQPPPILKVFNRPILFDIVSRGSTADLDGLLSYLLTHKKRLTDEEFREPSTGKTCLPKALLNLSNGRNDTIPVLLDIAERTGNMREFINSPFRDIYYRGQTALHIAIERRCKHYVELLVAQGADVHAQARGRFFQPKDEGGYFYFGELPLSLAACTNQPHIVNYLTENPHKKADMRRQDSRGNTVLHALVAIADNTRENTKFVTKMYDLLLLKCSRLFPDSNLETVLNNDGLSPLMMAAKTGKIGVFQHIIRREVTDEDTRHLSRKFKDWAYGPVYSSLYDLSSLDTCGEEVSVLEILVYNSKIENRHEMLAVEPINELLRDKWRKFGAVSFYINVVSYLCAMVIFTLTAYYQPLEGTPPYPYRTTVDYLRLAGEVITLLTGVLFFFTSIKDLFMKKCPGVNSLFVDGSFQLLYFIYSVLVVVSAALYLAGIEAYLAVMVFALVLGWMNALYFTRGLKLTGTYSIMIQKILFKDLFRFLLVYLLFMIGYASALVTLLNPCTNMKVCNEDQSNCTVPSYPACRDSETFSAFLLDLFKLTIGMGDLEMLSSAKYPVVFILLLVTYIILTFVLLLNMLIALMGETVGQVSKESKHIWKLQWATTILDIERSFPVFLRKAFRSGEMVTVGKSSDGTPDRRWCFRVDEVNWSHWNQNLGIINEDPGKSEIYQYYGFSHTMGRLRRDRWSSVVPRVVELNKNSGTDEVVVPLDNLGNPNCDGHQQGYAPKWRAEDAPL

A short description of data set [5]: AUC (0 to t) in rat at 2.4 mg/kg, po. Type of data set: ADME, organism-based. Particulars: in vivo.
Data set [6] in a line: AUC (0 to t) in rat at 98 mg/kg, po. Type of data set: ADME, organism-based. As to conditions: in vivo.
Data set [7] can be described thus: AUC (0 to t) in dog at 0.9 mg/kg, po. Type of data set: ADME, organism-based, Canis lupus familiaris. Particulars: in vivo.
The nature of data set [8]: AUC (0 to t) in dog at 30 mg/kg, po. It counts as ADME, organism-based, Canis lupus familiaris. As to conditions: in vivo.
A short description of data set [9]: Dose normalized AUC (0 to t) in rat at 2.4 mg/kg, po. Type of data set: ADME, organism-based. Particulars: in vivo.
A short description of data set [10]: Dose normalized AUC (0 to t) in rat at 98 mg/kg, po. As to conditions: in vivo. It counts as ADME, organism-based.
Data set [11] is described as follows: Dose normalized AUC (0 to t) in dog at 30 mg/kg, po. Type of data set: ADME, organism-based, Canis lupus familiaris. Particulars: in vivo.
Data set [12] can be described thus: Plasma concentration in Sprague-Dawley rat heart failure-induced pulmonary edema model at 0.02 ug/kg, iv bolus loading dose followed by 0.3 ug/kg/min, iv continuous infusion dose for 60 mins. As to conditions: 2e-05 mg/kg. Type of data set: ADME, organism-based.
Data set [13] is described as follows: Plasma concentration in Sprague-Dawley rat heart failure-induced pulmonary edema model at 0.07 ug/kg, iv bolus loading dose followed by 0.8 ug/kg/min, iv continuous infusion dose for 60 mins. Type of data set: ADME, organism-based. As to conditions: 7e-05 mg/kg.
A short description of data set [14]: Plasma concentration in Sprague-Dawley rat heart failure-induced pulmonary edema model at 0.21 ug/kg, iv bolus loading dose followed by 2.3 ug/kg/min, iv continuous infusion dose for 60 mins. Type of data set: ADME, organism-based.
In a further data set the test system is Rattus norvegicus. The data set is described as follows: Reversal of heart failure-induced pulmonary edema in Sprague-Dawley rat assessed as inhibition of GSK1016790A-induced increase in lung wet weight to body weight ratio at 0.21 ug/kg, iv bolus loading dose followed by 2.3 ug/kg/min, iv continuous infusion dose for 60 mins prior to agonist administration relative to control. It counts as functional. The procedure, abridged: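 Rats given vehicle or antagonist by i.v. infusion, then agonist GSK1016790A i.v. at 10 µg/kg/min for 10 min (100 µg/kg total). Edema scored as wet lung weight/body weight ratio against naïve animals; inhibition computed from the agonist response; mean ± SEM.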

Transient receptor potential cation channel subfamily M member 2, sequence (O94759 whole entry): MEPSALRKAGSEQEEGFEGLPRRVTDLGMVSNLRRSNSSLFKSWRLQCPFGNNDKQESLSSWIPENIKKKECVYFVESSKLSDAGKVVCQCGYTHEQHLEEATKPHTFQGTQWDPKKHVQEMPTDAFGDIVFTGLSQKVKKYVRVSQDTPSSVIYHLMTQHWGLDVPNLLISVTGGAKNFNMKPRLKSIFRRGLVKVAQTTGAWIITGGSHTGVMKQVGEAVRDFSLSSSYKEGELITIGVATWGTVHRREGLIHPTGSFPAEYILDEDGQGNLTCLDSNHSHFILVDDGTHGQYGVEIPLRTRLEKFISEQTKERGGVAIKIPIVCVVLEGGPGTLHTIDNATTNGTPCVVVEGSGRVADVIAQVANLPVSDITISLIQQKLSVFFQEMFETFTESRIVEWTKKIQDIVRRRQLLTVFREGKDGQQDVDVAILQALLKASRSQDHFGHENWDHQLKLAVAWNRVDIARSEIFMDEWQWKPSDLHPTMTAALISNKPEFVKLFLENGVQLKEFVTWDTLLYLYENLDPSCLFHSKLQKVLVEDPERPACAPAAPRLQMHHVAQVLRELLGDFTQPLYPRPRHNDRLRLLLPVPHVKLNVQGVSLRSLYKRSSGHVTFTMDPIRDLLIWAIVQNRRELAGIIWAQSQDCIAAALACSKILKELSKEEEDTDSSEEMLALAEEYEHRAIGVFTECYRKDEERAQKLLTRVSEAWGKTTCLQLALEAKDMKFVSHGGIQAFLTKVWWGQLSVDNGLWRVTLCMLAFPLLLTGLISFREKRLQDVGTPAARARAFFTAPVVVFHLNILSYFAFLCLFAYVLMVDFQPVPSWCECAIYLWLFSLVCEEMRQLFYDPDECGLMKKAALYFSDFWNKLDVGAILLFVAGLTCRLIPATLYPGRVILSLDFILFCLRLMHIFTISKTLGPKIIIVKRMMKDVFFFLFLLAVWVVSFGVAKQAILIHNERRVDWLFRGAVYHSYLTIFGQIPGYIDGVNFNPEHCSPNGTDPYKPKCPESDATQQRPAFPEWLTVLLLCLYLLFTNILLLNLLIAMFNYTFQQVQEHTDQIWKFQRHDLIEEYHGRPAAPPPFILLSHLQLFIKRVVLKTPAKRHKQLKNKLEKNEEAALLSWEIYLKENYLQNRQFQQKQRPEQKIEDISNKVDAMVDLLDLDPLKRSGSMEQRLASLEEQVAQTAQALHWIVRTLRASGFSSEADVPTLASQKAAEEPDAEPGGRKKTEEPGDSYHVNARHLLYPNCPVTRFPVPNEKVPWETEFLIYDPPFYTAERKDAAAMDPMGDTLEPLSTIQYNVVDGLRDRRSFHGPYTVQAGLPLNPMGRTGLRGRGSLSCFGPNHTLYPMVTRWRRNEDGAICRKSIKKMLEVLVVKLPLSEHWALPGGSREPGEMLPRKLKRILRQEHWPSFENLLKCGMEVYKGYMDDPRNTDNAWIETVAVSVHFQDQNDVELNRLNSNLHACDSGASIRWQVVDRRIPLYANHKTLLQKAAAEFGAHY

Take `N#Cc1ccc(S(=O)(=O)N2C[C@H](S(=O)(=O)c3ccc(Cl)cc3)[C@](O)(CO)C2)c(Cl)c1`: on Cytochrome P450 3A4, the TDI result was “Not Active”. Besides, the bioavailability (as a rule, dose-corrected exposure relative to a reference, in per cent) in data set [1] is 100%. The Papp in data set [2] amounted to 35 ×10⁻⁶ cm/s. Besides, the pIC50 (in general, the negative decadic logarithm of the IC50, by convention in mol/L) in [3] is less than 4.52; at TRPC3/TRPC6, less than 4.52; in [4], 8.40. Besides, the AUC(0-t) (commonly the area under the concentration-time curve up to a stated or last time point) stood at 1100 ng·h/mL in data set [5], 40000 ng·h/mL in data set [6], 2500 ng·h/mL in data set [7] and 90000 ng·h/mL in data set [8]. The AUCt/dose in data set [9] came to 0.5 kg·h/L; in data set [10] it was 0.4 kg·h/L; in data set [11] it was 3 kg·h/L. Besides, the concentration at 1 h is 14 nM in [12], 52 nM in data set [13] and 152 nM in [14]. For the same compound, in the data set on Rattus norvegicus, the “inhibition (INH)” value stood at 99%.
